# Source: ChEMBL document CHEMBL6071158, “Design, synthesis, and in vitro biological evaluation of meta-sulfonamidobenzamide-based antibacterial LpxH inhibitors” (Eur J Med Chem, 2024)
# What was measured:
# Escherichia coli [1] = test: Antibacterial activity against wild type Escherichia coli ATCC 25922 incubated for 16 to 20 hrs by Mueller-Hinton broth based two-fold serial dilution method; assay type: functional; details: time 16-20 hrs
# Escherichia coli [2] = test: Inhibition of Escherichia coli LpXH enzyme at 100 nM by colorimetric coupled enzymatic analysis relative to control
# How it was run: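 AaLpxE-coupled assay: E. coli LpxH 0.1 nM and UDP-DAGn 20 µM (final) in 20 mM Tris-HCl pH 8.0, BSA, 0.02 % Triton X-100, 1 mM MnCl₂, 1 mM DTT, 10 % DMSO; inhibitor pre-incubated with enzyme 10 min, reaction 30 min at 37 °C, EDTA quench, then LpxE 30 min; released phosphate by malachite green at 620 nm vs phosphate standard; triplicate.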
# Escherichia coli [3] = test: Antibacterial activity against efflux pump-deficient delta tolC Escherichia coli ATCC 25922 assessed as bacterial growth inhibition incubated for 16 to 20 hrs by Mueller-Hinton broth based two-fold serial dilution method; assay type: functional; details: time 16-20 hrs
# [4] = Hemolysis activity in human RBC cells assessed as effect on hemolysis relative to control; assay type: toxicity, cell-based, Erythrocyte; details: human red blood cells, read-out: Activity
# [5] = Cytotoxicity against human HepG2 cells assessed as inhibition of cells incubated for 72 hrs by fluorometric microculture analysis; assay type: toxicity, cell-based
# How it was run: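 HepG2 (mycoplasma-free, ≤20 passages, DMEM + 10 % FBS + pen/strep) seeded 4000/well, cultured overnight, then exposed 72 h at 37 °C, 5 % CO₂ to nine two-fold dilutions in duplicate, top 100 µM. Viability by fluorescein diacetate hydrolysis (0.5 µg/ml FDA, 50 min, ex 475/em 520 nm); survival index vs control; IC50 by non-linear regression of log concentration-effect curves. Bortezomib 2 µM positive control.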
# hERG (KCNH2) [6] = biological target: T1, hERG (KCNH2) (Homo sapiens, UniProt Q12809); test: Inhibition of hERG expressed in CHO cells at 10 uM by automated patch clamp analysis relative to control; assay type: toxicity, cell-based; details: CHO cells that express hERG
# How it was run: (§1)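 Stably expressing CHO-KV11.1 cells, automated whole-cell population patch clamp (10 cells) at 22 °C; vehicle baseline (0.43 % DMSO) then two cumulatively rising concentrations, 30 s exposure. Holding −80 mV, steps in 10 mV increments to 50 mV for 5 s, tail current at −50 mV (peak in first 90 ms, leak-subtracted); protocol every 150 s; triplicate, mean ± SEM.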
# hERG (KCNH2) [7] = biological target: T1, hERG (KCNH2); test: Inhibition of hERG expressed in CHO cells at 30 uM by automated patch clamp analysis relative to control; assay type: toxicity, cell-based; details: CHO cells that express hERG; how it was run: as §1
# Klebsiella pneumoniae [8] = test: Antibacterial activity against wild type Klebsiella pneumoniae ATCC 13883 assessed as of bacterial growth incubated for 16 to 20 hrs by Mueller-Hinton broth based two-fold serial dilution method
# Escherichia coli [9] = test: Antibacterial activity against Escherichia coli ATCC 25922 assessed as viable colonies measured after 18 to 20 hrs by Mueller-Hinton II broth assay; assay type: functional; details: time 18-20 hrs
# Klebsiella pneumoniae [10] = test: Antibacterial activity against Klebsiella pneumonia ATCC 13883 assessed as viable colonies measured after 18 to 20 hrs by Mueller-Hinton II broth assay; assay type: functional; details: time 18-20 hrs
# Escherichia coli [11] = test: Antibacterial activity against efflux-defective Escherichia coli delta tolC ATCC 25922; assay type: functional
# T1 sequence (Q12809 whole entry): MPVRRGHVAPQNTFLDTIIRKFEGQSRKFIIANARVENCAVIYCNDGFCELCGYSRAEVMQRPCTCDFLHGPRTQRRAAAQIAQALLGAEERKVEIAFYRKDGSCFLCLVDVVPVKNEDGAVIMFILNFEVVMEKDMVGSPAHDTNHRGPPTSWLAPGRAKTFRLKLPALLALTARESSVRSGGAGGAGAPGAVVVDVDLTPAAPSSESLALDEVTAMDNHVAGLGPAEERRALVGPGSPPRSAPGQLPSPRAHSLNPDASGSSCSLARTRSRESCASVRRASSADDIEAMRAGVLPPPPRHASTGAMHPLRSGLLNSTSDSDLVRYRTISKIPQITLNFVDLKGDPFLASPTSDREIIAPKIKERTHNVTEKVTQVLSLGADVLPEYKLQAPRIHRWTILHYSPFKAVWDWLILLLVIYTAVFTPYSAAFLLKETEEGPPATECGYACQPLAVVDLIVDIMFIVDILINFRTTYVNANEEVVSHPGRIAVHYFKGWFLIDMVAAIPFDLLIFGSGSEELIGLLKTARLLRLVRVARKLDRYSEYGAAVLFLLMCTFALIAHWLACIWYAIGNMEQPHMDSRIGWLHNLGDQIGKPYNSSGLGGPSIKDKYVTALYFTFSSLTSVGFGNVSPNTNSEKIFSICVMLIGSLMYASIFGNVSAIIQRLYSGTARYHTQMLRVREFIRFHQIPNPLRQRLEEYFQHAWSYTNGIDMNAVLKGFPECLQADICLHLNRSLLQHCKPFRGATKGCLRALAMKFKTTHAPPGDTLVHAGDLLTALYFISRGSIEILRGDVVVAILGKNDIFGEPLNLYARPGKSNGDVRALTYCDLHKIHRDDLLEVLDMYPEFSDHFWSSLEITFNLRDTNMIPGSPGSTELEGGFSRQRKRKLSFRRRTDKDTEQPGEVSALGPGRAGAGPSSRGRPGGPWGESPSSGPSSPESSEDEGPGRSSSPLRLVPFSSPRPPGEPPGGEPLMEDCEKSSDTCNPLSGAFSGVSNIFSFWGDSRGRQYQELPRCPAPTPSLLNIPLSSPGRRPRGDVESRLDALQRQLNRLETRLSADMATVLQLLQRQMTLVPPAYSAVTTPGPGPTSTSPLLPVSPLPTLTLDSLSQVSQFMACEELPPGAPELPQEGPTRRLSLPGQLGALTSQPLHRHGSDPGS
Structure (SMILES),MIC (Escherichia coli [1]),inhibition (Escherichia coli [2]),MIC (Escherichia coli [3]),hemolysis [4],IC50 at 72 h [5],inhibition at 10 µM (hERG (KCNH2) [6]),inhibition at 30 µM (hERG (KCNH2) [7]),MIC (Klebsiella pneumoniae [8]),MIC (Escherichia coli [9]),MIC (Klebsiella pneumoniae [10]),MIC (Escherichia coli [11])
NC(=O)[C@H]1CC[C@H](C(F)(F)c2cc(Cl)nc(N3CCN(S(=O)(=O)c4ccc(N5C[C@@H](N)CC5=O)cc4)CC3)c2)CC1,0.3 µg/mL,–,–,–,–,–,–,–,–,–,–
Cc1cc(C#N)nc(N2CCN(S(=O)(=O)c3ccc(NC(=O)c4cc(CNCCCN)cc(NS(C)(=O)=O)c4)cc3)CC2)n1,8 µg/mL,63%,0.5 µg/mL,0.08%,> 100 µM,3%,9%,4 µg/mL,–,–,–
Cc1cc(C#N)nc(N2CCN(S(=O)(=O)c3ccc(NC(=O)c4cc(CNCCCN)ccc4N(C)S(C)(=O)=O)cc3)CC2)n1,2 µg/mL,69%,≤ 0.125 µg/mL,0.06%,55 µM,4%,11%,1 µg/mL,–,–,–
Cc1cc(C#N)nc(N2CCN(S(=O)(=O)c3ccc(NC(=O)c4cc(CNC[C@H]5C[C@@H]5N)ccc4N(C)S(C)(=O)=O)cc3)CC2)n1,2 µg/mL,100%,≤ 0.125 µg/mL,0.35%,47 µM,9%,28%,0.5 µg/mL,2 µg/mL,0.5 µg/mL,–
Cc1cc(C#N)nc(N2CCN(S(=O)(=O)c3ccc(NC(=O)c4cc(CN5CC(CN)C5)cc(NS(C)(=O)=O)c4)cc3)CC2)n1,16 µg/mL,89%,0.25 µg/mL,0.06%,–,4%,7%,4 µg/mL,–,–,–
Cc1cc(C#N)nc(N2CCN(S(=O)(=O)c3ccc(NC(=O)c4cc(CN5CC(CN)C5)ccc4N(C)S(C)(=O)=O)cc3)CC2)n1,2 µg/mL,71%,≤ 0.125 µg/mL,0.13%,54 µM,5%,16%,0.5 µg/mL,–,–,–
CC(=O)N1CCc2cc(S(=O)(=O)N3CCN(c4cccc(C(F)(F)F)c4)CC3)ccc21,–,–,–,–,–,–,–,–,–,–,0.25 µg/mL
Cc1cc(C#N)nc(N2CCN(S(=O)(=O)c3ccc(NC(=O)c4cccc(NS(C)(=O)=O)c4)cc3)CC2)n1,4 µg/mL,75%,0.125 µg/mL,0.05%,–,3%,12%,2 µg/mL,–,–,–
Cc1cc(C#N)nc(N2CCN(S(=O)(=O)c3ccc(NC(=O)c4cc(NS(C)(=O)=O)nc(N5CC(CN)C5)c4)cc3)CC2)n1,8 µg/mL,80%,0.5 µg/mL,0.12%,> 100 µM,1%,0%,4 µg/mL,–,–,–
CS(=O)(=O)Nc1cccc(C(=O)Nc2ccc(S(=O)(=O)N3CCN(c4cc(Cl)cc(Cl)c4)CC3)cc2)c1,4 µg/mL,–,0.125 µg/mL,–,–,–,–,–,–,–,–
CS(=O)(=O)Nc1ccccc1C(=O)Nc1ccc(S(=O)(=O)N2CCN(c3cc(Cl)cc(Cl)c3)CC2)cc1,64 µg/mL,–,–,–,–,–,–,–,–,–,–
Cc1cc(C#N)nc(N2CCN(S(=O)(=O)c3ccc(NC(=O)c4cc(NS(C)(=O)=O)cc(N5CC(CN)C5)c4)cc3)CC2)n1,64 µg/mL,92%,0.25 µg/mL,0.12%,> 100 µM,5%,9%,32 µg/mL,–,–,–
Cc1cc(C#N)nc(N2CCN(S(=O)(=O)c3ccc(NC(=O)c4cc(Cl)nc(NS(C)(=O)=O)c4)cc3)CC2)n1,8 µg/mL,54%,≤ 0.125 µg/mL,0.02%,> 50 µM,2%,0%,4 µg/mL,–,–,–
Cc1cc(C#N)nc(N2CCN(S(=O)(=O)c3ccc(NC(=O)c4cc(C=C5CNC5)cc(NS(C)(=O)=O)c4)cc3)CC2)n1,64 µg/mL,86%,0.5 µg/mL,0.17%,> 100 µM,4%,24%,16 µg/mL,–,–,–
CN(c1ccccc1C(=O)Nc1ccc(S(=O)(=O)N2CCN(c3cc(Cl)cc(Cl)c3)CC2)cc1)S(C)(=O)=O,1 µg/mL,–,–,–,–,–,–,–,–,–,–
CN(c1cccc(C(=O)Nc2ccc(S(=O)(=O)N3CCN(c4cc(Cl)cc(Cl)c4)CC3)cc2)c1)S(C)(=O)=O,64 µg/mL,–,0.125 µg/mL,–,–,–,–,–,–,–,–
Cc1cc(C#N)nc(N2CCN(S(=O)(=O)c3ccc(NC(=O)c4ccccc4N(C)S(C)(=O)=O)cc3)CC2)n1,2 µg/mL,100%,≤ 0.125 µg/mL,0.05%,29 µM,14%,24%,2 µg/mL,–,–,–
